Tests used:
Canis familiaris [1] = assay: Toxicity in beagle dog assessed as emesis administered directly into stomach via gastric cannula; format: organism-based, Canis lupus familiaris; conditions: in vivo, other
Canis familiaris [2] = assay: Toxicity in beagle dog assessed as tachycardia administered directly into stomach via gastric cannula; format: organism-based, Canis lupus familiaris; conditions: in vivo, other
Canis familiaris [3] = assay: Inhibition of gastrin tetrapeptide-induced gastric secretion in beagle dog at 16 mg/kg administered directly into stomach via gastric cannula measured after 2 hrs of stimulation; format: functional; conditions: Canis lupus familiaris
Summary of the method: (§1)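 Conscious female beagles (5-9 kg) with chronic gastric fistula. Dose in 50 mL 1% methylcellulose was put into the stomach via the cannula 1 h before gastrin tetrapeptide 64 µg/kg sc (from 640 µg/mL in 30% Me2SO); controls got vehicle. Juice was collected for 2 h. Volume was measured, titratable acid obtained by titration to pH 7 with 0.01 N NaOH, and total acid taken as volume × concentration.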

Canis familiaris [4] = assay: Toxicity in beagle dog assessed as gastric bleeding administered directly into stomach via gastric cannula; format: organism-based, Canis lupus familiaris; conditions: in vivo, other
Canis familiaris [5] = assay: Inhibition of gastrin tetrapeptide-induced gastric secretion in beagle dog at 8 mg/kg administered directly into stomach via gastric cannula measured after 2 hrs of stimulation; format: functional; conditions: Canis lupus familiaris; summary of the method: as §1
Canis familiaris [6] = assay: Inhibition of gastrin tetrapeptide-induced gastric secretion in beagle dog at 4 mg/kg administered directly into stomach via gastric cannula measured after 2 hrs of stimulation; format: functional; conditions: Canis lupus familiaris; summary of the method: as §1

Compound | Activity (Canis familiaris [1]) | Activity (Canis familiaris [2]) | inhibition in vivo at 16 mg/kg (Canis familiaris [3]) [%] | Activity (Canis familiaris [4]) | inhibition in vivo at 8 mg/kg (Canis familiaris [5]) [%] | inhibition in vivo at 4 mg/kg (Canis familiaris [6]) [%]
Cl.N=C(CS)NC1c2ccccc2-c2ccccc21 | Toxic | Toxic | 0 | Toxic | – | –
CC(=N)NC1CCCCC1 | Toxic | Toxic | 0 | Toxic | – | –
Cl.N=C(CS)NC1CCCC1 | Toxic | Toxic | – | Toxic | 100 | 63
O=C(CS)NC1CCCCC1 | Toxic | Toxic | – | Toxic | 0 | –
Cl.N=C(CS)NCCC12CC3CC(CC(C3)C1)C2 | Toxic | Toxic | 100 | Toxic | 61 | 0
CC(C)NC(=N)CS.Cl | Toxic | Toxic | – | Toxic | 58 | –
Cl.N=C(CS)NC(Cc1ccccc1)c1ccccc1 (centres undefined) | Toxic | Toxic | 84 | Toxic | – | –
CC(=N)NCc1ccccc1.Cl | Toxic | Toxic | 19 | Toxic | – | –
Cl.N=C(CS)NCc1ccccn1 | Toxic | Toxic | – | Toxic | 82 | –
CC(C)(C)CNC(=N)CCSSCCC(=N)NCC(C)(C)C.Cl | Toxic | Toxic | 75 | Toxic | 21 | –
Cl.N=C(CSSCC(=N)NCC12CC3CC(CC(C3)C1)C2)NCC12CC3CC(CC(C3)C1)C2 | Toxic | Toxic | 80 | Toxic | 62 | –
CC(S)C(=N)NCC(C)(C)C.Cl (centres undefined) | Toxic | Toxic | 28 | Toxic | 0 | –
Cl.N=C(CS)NCCCCCC12CC3CC(CC(C3)C1)C2 | Toxic | Toxic | – | Toxic | 9 | –
Cl.N=C(CS)Nc1cccc2ccccc12 | Toxic | Toxic | 64 | Toxic | – | –
Cl.N=C(CS)NCc1ccccc1 | Toxic | Toxic | – | Toxic | 83 | 29
Cl.N=C(CS)NCCCC12CC3CC(CC(C3)C1)C2 | Toxic | Toxic | – | Toxic | 81 | 36
CSCC(=N)NC[C@@H]1C[C@H]2CC[C@H]1C2 (relative stereo) | Toxic | Toxic | – | Toxic | 35 | –
Cl.N=C(CS)NCc1ccncc1 | Toxic | Toxic | – | Toxic | 85 | –
Cl.N=C(CS)NCC12CCCC(CCC1)C2 | Toxic | Toxic | 23 | Toxic | 67 | –
Cl.N=C(CS)NCCCCC12CC3CC(CC(C3)C1)C2 | Toxic | Toxic | – | Toxic | 67 | 0
CN(Cc1ccccc1)C(=N)CS.Cl | Toxic | Toxic | 0 | Toxic | – | –
Cl.N=C(CS)Nc1ccccc1 | Toxic | Toxic | 0 | Toxic | – | –
CC(C)(C)CNC(=N)CCCS.Cl | Toxic | Toxic | – | Toxic | 11 | –
Cl.N=C(CS)N[C@@H]1C[C@H]2CC[C@H]1C2 (relative stereo) | Toxic | Toxic | – | Toxic | 94 | –
Cl.N=C(CSSCC(=N)NCc1ccccc1)NCc1ccccc1 | Toxic | Toxic | – | Toxic | – | 84
Cl.N=C(CS)NCC1CC2C3CCC(C3)C2C1 (centres undefined) | Toxic | Toxic | – | Toxic | 70 | –
